In ChEMBL document CHEMBL4706717, “Covalent Occlusion of the RORγt Ligand Binding Pocket Allows Unambiguous Targeting of an Allosteric Site” (ACS Med Chem Lett, 2021):
The source made the active and inactive calls. The rule behind the calls is not given here.

What was measured:
[1] = target: T1, Peroxisome proliferator-activated receptor gamma (Homo sapiens) (UniProt P37231); assay: Binding affinity to PPARgamma (unknown origin)
T1 sequence (whole entry): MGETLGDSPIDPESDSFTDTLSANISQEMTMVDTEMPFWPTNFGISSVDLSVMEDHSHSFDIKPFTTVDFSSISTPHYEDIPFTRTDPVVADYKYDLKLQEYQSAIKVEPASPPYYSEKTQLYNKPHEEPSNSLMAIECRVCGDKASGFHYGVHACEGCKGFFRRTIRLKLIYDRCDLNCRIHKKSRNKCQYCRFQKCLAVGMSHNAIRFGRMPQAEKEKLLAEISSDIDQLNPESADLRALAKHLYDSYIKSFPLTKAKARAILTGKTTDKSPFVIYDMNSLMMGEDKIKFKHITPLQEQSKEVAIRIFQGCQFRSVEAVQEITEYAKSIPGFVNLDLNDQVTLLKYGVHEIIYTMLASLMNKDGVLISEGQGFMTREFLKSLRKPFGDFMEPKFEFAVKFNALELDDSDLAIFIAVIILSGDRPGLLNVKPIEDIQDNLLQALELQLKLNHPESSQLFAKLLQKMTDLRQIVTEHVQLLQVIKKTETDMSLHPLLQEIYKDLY

[2] = target: T2, Nuclear receptor ROR-gamma (Homo sapiens) (UniProt P51449); assay: (§1) Orthosteric agonist activity at 2-chloro-5-nitro-N-(2-(trifluoromethyl)phenyl)benzamide-ligated recombinant human N-terminal His6-tagged RORgammat ligand binding domain (265 to 518 residues) expressed in Escherichia coli BL21 (DE3) assessed as increase in coactivator, N-terminal biotinylated SRC-1 box2 peptide recruitment in presence of 2-chloro-5-nitro-N-(2-(trifluoromethyl)phenyl)benzamide incubated for 60 mins by TR-FRET assay
T2 sequence (whole entry): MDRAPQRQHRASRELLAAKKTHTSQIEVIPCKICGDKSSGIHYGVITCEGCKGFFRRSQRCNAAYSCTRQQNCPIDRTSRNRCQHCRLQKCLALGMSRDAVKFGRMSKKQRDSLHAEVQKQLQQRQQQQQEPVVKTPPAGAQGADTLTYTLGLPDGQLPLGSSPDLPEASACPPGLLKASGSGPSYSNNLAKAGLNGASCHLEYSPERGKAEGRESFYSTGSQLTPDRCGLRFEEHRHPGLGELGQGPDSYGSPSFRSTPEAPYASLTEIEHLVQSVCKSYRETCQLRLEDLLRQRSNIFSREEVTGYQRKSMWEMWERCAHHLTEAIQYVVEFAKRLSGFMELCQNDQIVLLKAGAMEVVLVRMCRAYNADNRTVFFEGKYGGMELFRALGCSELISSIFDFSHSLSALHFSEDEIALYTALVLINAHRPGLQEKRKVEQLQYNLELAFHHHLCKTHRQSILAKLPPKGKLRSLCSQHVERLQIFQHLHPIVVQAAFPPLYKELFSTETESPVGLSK
Outline: (§2)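 Dose response: probe and His6-RORγt LBD (265-518, 20 μM) co-titrated (1.4x series, top 10 eq, 200 μM) in pH 5.8 TRIS/NaCl/CHAPS/BSA buffer overnight (4°C or RT per compound). Then 100 nM LBD, 100 nM biotin-SRC-1 box2, Tb anti-His, d2-streptavidin in HEPES pH 7.5, 150 mM NaCl, 5 mM DTT, 0.1% BSA, 0.1 mM CHAPS, 1% DMSO; top probe 1 μM; 60 min RT; 665/620 nm ratio; four-parameter fit; triplicate, ≥2 experiments.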

[3] = target: T2, Nuclear receptor ROR-gamma (Homo sapiens); assay: Orthosteric agonist activity at 2-chloro-5-nitro-N-o-tolylbenzamide-ligated recombinant human N-terminal His6-tagged RORgammat ligand binding domain (265 to 518 residues) expressed in Escherichia coli BL21 (DE3) assessed as increase in coactivator, N-terminal biotinylated SRC-1 box2 peptide recruitment in presence of 2-chloro-5-nitro-N-o-tolylbenzamide incubated for 60 mins by TR-FRET assay; outline: as §2
[4] = target: T2, Nuclear receptor ROR-gamma (Homo sapiens); assay: Orthosteric agonist activity at 2-chloro-N-(2,6-dimethylphenyl)-5-nitrobenzamide-ligated recombinant human N-terminal His6-tagged RORgammat ligand binding domain (265 to 518 residues) expressed in Escherichia coli BL21 (DE3) assessed as increase in coactivator, N-terminal biotinylated SRC-1 box2 peptide recruitment in presence of 2-chloro-N-(2,6-dimethylphenyl)-5-nitrobenzamide incubated for 60 mins by TR-FRET assay; outline: as §2
[5] = target: T2, Nuclear receptor ROR-gamma (Homo sapiens); assay: as §1, with “GW9662-ligated” for “2-chloro-5-nitro-N-(2-(trifluoromethyl)phenyl)benzamide-ligated”, “GW9662” for “2-chloro-5-nitro-N-(2-(trifluoromethyl)phenyl)benzamide”; outline: as §2
[6] = target: T3, Nuclear receptor ROR-gamma (Homo sapiens, UniProt P51449); assay: Orthosteric inverse agonist activity at recombinant human N-terminal His6-tagged RORgammat ligand binding domain (265 to 518 residues) expressed in Escherichia coli BL21 (DE3) assessed as reduction in coactivator, N-terminal biotinylated SRC-1 box2 peptide recruitment incubated for 60 mins by TR-FRET assay
T3 sequence (P51449 whole entry): T2 sequence (whole entry)

[7] = target: T2, Nuclear receptor ROR-gamma (Homo sapiens); settings: filed as inverse agonist, dose 10.0 µM
[8] = target: T2, Nuclear receptor ROR-gamma (Homo sapiens); settings: filed as inverse agonist, dose 10.0 µM; remark: listed apart in the source
Homo sapiens = organism: Homo sapiens; assay: Binding affinity to recombinant human N-terminal His6-tagged RORgammat ligand binding domain (265 to 507 residues) Cys320Ala mutant expressed in Escherichia coli BL21 (DE3) incubated for overnight by Q-TOF-MS analysis
Outline: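 Ligation of His6-RORγt LBD (residues 265-507, used for mutagenesis work) at 20 μM with 5-10 eq probe in 50 mM TRIS (pH 5.3-5.8), 50 mM NaCl, 5 mM CHAPS, 0.1% BSA, continuous mixing overnight at 4°C or RT; LC-MS Q-TOF, deconvoluted spectra; percent ligation from ratio of mass peaks.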

CC(C)NC(=O)c1cc([N+](=O)[O-])ccc1Cl
Activity [1]: Active

O=C(c1cc([N+](=O)[O-])ccc1Cl)n1cccc1
Activity [1]: inactive

CC(C)CCC[C@@H](C)[C@H]1CC[C@H]2[C@@H]3CC=C4C[C@@H](O)CC[C@]4(C)[C@H]3CC[C@]12C
Activity [2]: inactive
Activity [3]: inactive
Activity [4]: inactive
Activity [5]: inactive

O=C(Nc1ccsc1)c1cc([N+](=O)[O-])ccc1Cl
Activity [1]: Active
IC50 [6]: 122 nM

O=C(Nc1ccc([N+](=O)[O-])cc1)c1cc([N+](=O)[O-])ccc1Cl
Activity [1]: Active

COc1ccc(NC(=O)c2cc([N+](=O)[O-])ccc2Cl)cc1
Activity [1]: Active

C=CCNC(=O)c1cc([N+](=O)[O-])ccc1Cl
Activity [1]: Active

O=C(NC1CCCCC1)c1cc([N+](=O)[O-])ccc1Cl
Activity [1]: Active

C[C@H]1O[C@@H](O[C@H]2[C@@H](O)C[C@H](O[C@H]3[C@@H](O)C[C@H](O[C@H]4CC[C@@]5(C)[C@H](CC[C@@H]6[C@@H]5C[C@@H](O)[C@]5(C)[C@@H](C7=CC(=O)OC7)CC[C@]65O)C4)O[C@@H]3C)O[C@@H]2C)C[C@H](O)[C@@H]1O
ΔTm [7]: -0.2 °C

Cc1cccc(NC(=O)c2cc([N+](=O)[O-])ccc2Cl)c1
Activity [1]: Active

O=C(O)c1ccc(NCc2c(-c3c(Cl)cccc3C(F)(F)F)noc2-c2cc[nH]c2)cc1
ΔTm [8]: 2.1 °C

Cc1ccc(NC(=O)c2cc([N+](=O)[O-])ccc2Cl)cc1
Activity [1]: Active

O=C(Nc1ccccc1)c1cc(Cl)ccc1[N+](=O)[O-]
Activity [1]: inactive

O=C(NCc1ccccc1)c1cc([N+](=O)[O-])ccc1Cl
Activity [1]: Active

O=C(Nc1ccccc1)c1cc([N+](=O)[O-])ccc1Cl
IC50 [6]: 86 nM
Activity (Homo sapiens): inactive

Cc1ccccc1NC(=O)c1cc([N+](=O)[O-])ccc1Cl
Activity [1]: Active
IC50 [6]: 77 nM
